# Source: PubChem BioAssay AID623932 (Vanderbilt High Throughput Screening Facility, 2012)
# The source made the active and inactive calls.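 The calls were made as follows: active = at one tested dose, specific binding or response inhibited over 50%; inactive = the rest.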
# Assay: off-target radioligand displacement across receptor panel, profiling panel, selectivity assay, biochemical, Ricerca panel (AID 623932)
# Conditions: Ricerca radioligand binding panel, % inhibition, at 10 µM, stronger effect = higher value
# Outline: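 Read-out: % loss of selective radioligand binding; system: radioligand binding panel; benchmarks: reference standards included in every panel assay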
smiles,measurement,setting,value
Cc1cc(NC(=O)Nc2ccc(F)c(F)c2)n(-c2ccccc2)n1,inhibition,NMDA binding inhibition,21%
same,inhibition,,60% (inactive)
same,inhibition,measured here: 5-HT2B binding inhibition,46%
same,inhibition,measured here: DAT binding inhibition,12%
same,inhibition,measured here: GABA-A flunitrazepam binding inhibition,24%
same,inhibition,measured here: GABA-A muscimol binding inhibition,49%
same,inhibition,measured here: NET binding inhibition,15%
same,inhibition,measured here: NPY Y1 binding inhibition,24%
same,inhibition,measured here: P2X binding inhibition,16%
same,inhibition,measured here: dopamine D2S binding inhibition,16%
same,inhibition,measured here: hERG binding inhibition,10%
same,inhibition,measured here: imidazoline I2 binding inhibition,20%
same,inhibition,measured here: mu opioid binding inhibition,21%
